The results in this text go back to ChEMBL document CHEMBL4354813, “Design, Synthesis, and Pharmacological Evaluation of Potent Positive Allosteric Modulators of the Glucagon-like Peptide-1 Receptor (GLP-1R)” (J Med Chem, 2020).

Activity calls are given as the source filed them. The rule behind the calls is not given here.

The species entered for data set [1] is Rattus norvegicus. The data set can be described thus: Improvement in 10 nM GLP1(9-36)NH2-mediated glucose-stimulated insulin secretion in dispersed rat pancreatic islets at 10 uM incubated for 2 hrs under […] conditions by ELISA. In kind it is functional.
The target of the next data set is T1, OATP1B1 (Homo sapiens, UniProt Q9Y6L6).
T1 sequence (Q9Y6L6 whole entry): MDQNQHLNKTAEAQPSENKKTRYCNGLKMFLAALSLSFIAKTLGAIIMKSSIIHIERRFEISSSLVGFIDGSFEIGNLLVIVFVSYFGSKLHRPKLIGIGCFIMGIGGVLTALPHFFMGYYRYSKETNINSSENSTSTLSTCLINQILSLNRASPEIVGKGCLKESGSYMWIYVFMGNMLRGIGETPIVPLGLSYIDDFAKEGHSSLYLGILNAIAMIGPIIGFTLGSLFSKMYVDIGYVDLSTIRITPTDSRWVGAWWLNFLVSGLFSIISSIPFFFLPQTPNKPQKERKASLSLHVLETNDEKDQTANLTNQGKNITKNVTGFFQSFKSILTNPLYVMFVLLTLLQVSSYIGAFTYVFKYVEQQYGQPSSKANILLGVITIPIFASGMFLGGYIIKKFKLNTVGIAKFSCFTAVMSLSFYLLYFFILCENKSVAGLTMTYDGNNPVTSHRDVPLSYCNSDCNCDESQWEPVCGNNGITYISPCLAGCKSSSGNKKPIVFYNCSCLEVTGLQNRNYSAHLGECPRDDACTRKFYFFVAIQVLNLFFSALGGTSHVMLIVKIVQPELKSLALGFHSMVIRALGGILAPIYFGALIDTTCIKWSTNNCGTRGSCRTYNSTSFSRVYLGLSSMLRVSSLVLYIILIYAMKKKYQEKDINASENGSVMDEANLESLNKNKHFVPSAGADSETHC
The data set can be described thus: Substrate activity at human OATP1B1 expressed in HEK293 cells assessed as increase in compound uptake at 1 uM incubated up to 15 mins LC-MS/MS analysis relative to control relative to control. In kind it is ADME, cell-based. Particulars: HEK293 cells expressing human OATP1B1, read-out: FC. The method, boiled down:
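HEK-TR cells overexpressing hOATP1B1 or hOATP1B3, run in parallel with control HEK-TR cells, seeded at 1 x 10⁵ cells/well one day before. Time-dependent uptake of 1 μM compound in HBSS at 37 °C, quadruplicates. Uptake stopped with ice-cold buffer, cells washed, lysed and quantified by LC-MS/MS. Uptake ratio calculated against the control cells.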

A short description of data set [2]: Permeability from apical and basolateral in human Caco2/TC7 cells at pH 7.4 in presence of 0.5% BSA. In kind it is ADME, cell-based. The conditions noted are these: caco2/tc7, pH 7.4.
In data set [3] the test system is Mus musculus. The data set can be described thus: Suppression of blood glucose concentration in GLP1(9-36)NH2-treated ob/ob C57Bl/6J mouse model of T2DM at 30 mg/kg, po dosed 1 hrs before test and treated with 60 mg/kg, po OATP/MRP2 inhibitor rifampicin 2.5 hrs prior to oral glucose-tolerance test. The format is functional, organism-based. Put shortly: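 Male ob/ob mice aged 10–11 weeks, n=7, randomised on blood glucose and fasted overnight. Rifampicin 60 mg/kg p.o. 2.5 h before the oGTT, compound 30 mg/kg p.o. 1 h before, GLP1(9-36)NH2 i.p. 15 min before, each given as indicated. Glucose 2 g/kg orally. Tail-vein glucose by glucometer at 0, 15, 30, 60 and 90 min.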

Data set [4] concerns Mus musculus. Briefly: Suppression of blood glucose concentration in GLP-1R (-/-) C57Bl/6J mouse model at 30 mg/kg, po dosed 1 hrs before test and treated with 60 mg/kg, po OATP/MRP2 inhibitor rifampicin 2.5 hrs prior to oral glucose-tolerance test. The format is functional, organism-based. The method, boiled down:
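GLP-1R-/- male mice aged 10 weeks, n=6, fasted overnight. Rifampicin 60 mg/kg p.o. 2.5 h before the oGTT, compound p.o. 1 h before, with or without GLP1(9-36)NH2 i.p. 15 min before. Glucose 2 g/kg orally. Tail-vein blood glucose by glucometer at 0, 15, 30, 60 and 90 min.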

A short description of data set [5]: Solubility in pH 7.4 buffer. The format is physicochemical.
Data set [6] concerns the target T2, Cytochrome P450 3A4 (Homo sapiens, UniProt P08684). Briefly: Inhibition of CYP3A4 (unknown origin) using midazolam substrate. The format is ADME.
Data set [7] concerns the target T2, Cytochrome P450 3A4. Briefly: Inhibition of CYP3A4 (unknown origin) using testosterone as substrate. The format is ADME.
Data set [8] is described as follows: Clearance in mouse hepatocytes assessed per million cells by LC-MS/MS analysis. The format is ADME, cell-based, Hepatocyte. The method, boiled down:
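Intrinsic clearance in primary human hepatocytes ([…] as printed) or mouse hepatocytes, compound 0.5–5 µM; quinidine or ketoconazole added to define CYP2D6/CYP3A4 contribution; LC-MS/MS analysis.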

The nature of data set [9]: AUClast in C57Bl6 mouse at 10 mg/kg, po administered as single dose measured up to 24 hrs ESI-LC/MS-MS analysis. In kind it is ADME, organism-based. The arrangement: dose 10 mg/kg, time < 24 hr, route oral. Particulars: in vivo. Put shortly:
(§1)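 Single dose of compound: 3 mg/kg i.v. in solution (75% water : 25% of 75% Glycoferol/25% Cremophor) or 10 mg/kg p.o. as wet-milled suspension (0.6% methylcellulose, 0.5% Tween 80 in water); male Wistar rats n=3 per route, female C57Bl6 mice n=24 per route. Plasma sampled 0.25–24 h (p.o.), 0.083–24 h (i.v.); heparinized plasma, acetonitrile precipitation, ESI-LC/MS-MS (LOQ 1 ng/mL rat, 5 ng/mL mouse); noncompartmental analysis, linear trapezoidal.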

Data set [10] can be described thus: Cmax in Wistar rat at 10 mg/kg, po administered as single dose measured up to 24 hrs ESI-LC/MS-MS analysis. In kind it is ADME, organism-based. The arrangement: dose 10 mg/kg, route oral. Particulars: in vivo. Put shortly: as §1
A short description of data set [11]: AUClast in Wistar rat at 10 mg/kg, po administered as single dose measured up to 24 hrs ESI-LC/MS-MS analysis. In kind it is ADME, organism-based. The arrangement: dose 10 mg/kg, time < 24 hr, route oral. Particulars: in vivo. Put shortly: as §1
Data set [12] is described as follows: Oral bioavailability in Wistar rat at 10 mg/kg administered as single dose treated 2 hrs after dosing with 40 mg/kg, po OATP/MRP2 inhibitor rifampicin and measured up to 24 hrs ESI-LC/MS-MS analysis. The format is ADME, organism-based. The conditions noted are these: in vivo. Put shortly: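 Male Wistar rats (n=3 per route) pretreated orally with rifampicin 40 mg/kg (0.6% methylcellulose, 0.5% Tween 80 in water) 2 h before compound, given 3 mg/kg i.v. in Glycoferol/Cremophor-water solution or 10 mg/kg p.o. wet-milled suspension. Plasma sampled up to 24 h; ESI-LC/MS-MS after acetonitrile precipitation (LOQ 1 ng/mL); noncompartmental analysis.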

The species entered for data set [13] is Rattus norvegicus. Briefly: Improvement in GLP1(9-36)NH2-mediated glucose-stimulated insulin secretion in dispersed rat pancreatic islets at <10 uM incubated for 2 hrs by ELISA. The format is functional. The method, boiled down: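 Dispersed rat islets pre-incubated 1 h in Krebs-Ringer (5.6 mM glucose), then 2 h at 37 °C at 15 mM glucose with GLP1(9-36)NH2 1, 10 or 100 nM ± compound 1 µM, DMSO vehicle. Supernatant insulin measured by HTRF-based ELISA, expressed as % of total insulin and n-fold vs respective control; N≥9 per condition.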

For the next data set, the system named is Pancreatic islet. The data set can be described thus: Inhibition of GLP1(9-36)NH2-mediated glucose-stimulated insulin secretion in dispersed GLP-1(-/-) mouse pancreatic islets at 10 uM incubated for 2 hrs by ELISA. The format is functional, cell-based.

T2 sequence (P08684 whole entry): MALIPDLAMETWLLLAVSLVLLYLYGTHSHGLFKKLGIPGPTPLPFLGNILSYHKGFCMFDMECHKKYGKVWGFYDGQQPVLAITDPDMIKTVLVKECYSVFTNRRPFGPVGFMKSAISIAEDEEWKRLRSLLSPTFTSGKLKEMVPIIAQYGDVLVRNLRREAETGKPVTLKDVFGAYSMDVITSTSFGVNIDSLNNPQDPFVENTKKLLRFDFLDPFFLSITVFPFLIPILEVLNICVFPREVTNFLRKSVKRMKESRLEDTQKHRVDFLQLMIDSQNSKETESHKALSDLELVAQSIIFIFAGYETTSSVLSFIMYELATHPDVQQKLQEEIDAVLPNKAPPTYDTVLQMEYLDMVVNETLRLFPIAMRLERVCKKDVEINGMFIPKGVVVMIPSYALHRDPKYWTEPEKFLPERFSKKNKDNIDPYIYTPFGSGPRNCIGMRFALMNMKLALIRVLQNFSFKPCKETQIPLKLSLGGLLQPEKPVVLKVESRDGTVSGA

On to `CC(C)(C)OC(=O)n1c2c(c3ccccc31)C[C@H]1C(=O)N3C[C@@H](CC(=O)O)C[C@H]3[C@@H]2N1C(=O)CC1CCC(F)(F)CC1`, for which the result in the data set filed under Rattus norvegicus [1] and with Mus musculus [4] was inactive. At OATP1B1, the uptake ratio at 0.25 h, 1 µM is 6 to 22. Also, the permeability in [2] was 0.18 ×10⁻⁷ cm/s. In addition, in the data set with Mus musculus [3], the result was Active. This compound displayed a solubility in [5] above 853 µM. For the same compound, the IC50 against Cytochrome P450 3A4 [6] and at Cytochrome P450 3A4 [7] was above 50 µM each time. In [8], the CLH is 0.145 mL/h/10^6 cells. This compound came in with an area under the curve AUC(0-t) at 24 h in data set [9] of 109 ng·h/mL. The compound also had a peak concentration (Cmax) in data set [10] of 106 ng/mL. The compound further displayed an AUClast in data set [11] of 110 ng·h/mL. In data set [12], this compound displayed a bioavailability of 100%.

Regarding `CC(O)CCN1C[C@H]2c3c(c4ccccc4n3C(=O)OC(C)(C)C)C[C@@H](C1=O)N2C(=O)CC1CCC(F)(F)CC1` (stereo not given in full), the outcome in the data set filed under Rattus norvegicus [13] was Active. Further, in the data set on Pancreatic islet, the inhibition entry is “Active”.
